Laboratory results reported in ChEMBL document CHEMBL1141653, “New bis(2-aminoimidazoline) and bisguanidine DNA minor groove binders with potent in vivo antitrypanosomal and antiplasmodial activity” (J Med Chem, 2008).
Calls of active or inactive are those of the source. No cut-off for these calls is given here.

How the values were obtained:
[1] = test system: Trypanosoma brucei rhodesiense; test: Antitrypanosomal activity against Trypanosoma brucei rhodesiense STIB900; format: functional, organism-based
Method in brief: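 Bloodstream forms (10⁴ per well) in MEM with 15% heat-inactivated horse serum, 25 mM HEPES, 2-mercaptoethanol, hypoxanthine. 3-fold serial dilutions from 90 to 0.123 µg/mL, in duplicate. Incubation 72 h at 37 °C, 5% CO₂. Resazurin then added for 2–4 h more. Fluorescence read at ex 536 / em 588 nm.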

Plasmodium falciparum = test: Antiplasmodial activity against Plasmodium falciparum K1 in [3H]hypoxanthine incorporation assay; format: functional, organism-based; details: K1, 72 h
Method in brief: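 K1 erythrocytic stages in RPMI 1640 without hypoxanthine with AlbuMax, human A⁺ red cells at 2.5% hematocrit, 0.3% parasitemia. Compounds taken from 10 mg/mL DMSO stock, tested as serial doubling dilutions at 37 °C in 4% CO₂/3% O₂/93% N₂. After 48 h, ³H-hypoxanthine (0.5 µCi) added for 24 h more; incorporation by scintillation counting. IC₅₀ from sigmoidal curves.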

L6 = test: Cytotoxicity against rat L6 cells; format: cell-based
[2] = Selectivity index, ratio of IC50 for rat L6 cells to IC50 for Trypanosoma brucei rhodesiense STIB900; format: functional
Method in brief: (§1)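 Ratio of the IC₅₀ on L-6 rat skeletal myoblasts to the parasite IC₅₀. Cytotoxicity measured in RPMI 1640 with L-glutamine and 10% FBS, serial dilutions 90 to 0.123 µg/mL, duplicate. After 72 h, Alamar blue (resazurin) added for 2 h. Fluorescence read at ex 536 / em 588 nm.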

[3] = Selectivity index, ratio of IC50 for rat L6 cells to IC50 for Plasmodium falciparum K1; format: functional; method in brief: as §1
[4] = test system: Trypanosoma brucei rhodesiense; test: Antitrypanosomal activity against Trypanosoma brucei rhodesiense STIB900 infected NMRI mouse assessed as survival of animals administered at 20 mg/kg, ip after 4 days; format: functional; details: route intraperitoneal
Method in brief: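 Mice infected ip with 2 × 10⁴ bloodstream forms of T. b. rhodesiense STIB900. Groups of four treated ip on days 3–6, untreated control group. Parasitemia checked every second day to day 14, then twice weekly to day 60. Deaths recorded for mean survival time. Surviving aparasitemic mice at 60 days counted as cured.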

[5] = Binding affinity for DNA assessed as thermal melting temperature
Method in brief: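 Thermal melting of poly(dA)·poly(dT): DNA at 40 µM base with compound at 12 µM (ratio 0.3) in MES 0.01 M / EDTA 0.001 M buffer, pH 6.25. A260 followed from 20 to 95 °C at 0.5 °C/min. Value is ΔTm.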

Ferriprotoporphyrin IX [6] = test: Inhibition of ferriprotoporphyrin 9 biomineralization at 1 mg/ml; format: functional
Method in brief: (§2)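 β-Hematin formation: hemin chloride (0.5 mg/mL in DMSO) with 0.5 M sodium acetate pH 4.4 and drug dilutions, 37 °C for 18–24 h. Pellet washed with DMSO, dissolved in 0.1 N NaOH, A405 read. Percent inhibition relative to solvent control. IC₅₀ derived, or percent inhibition at 1 mg/mL (highest concentration) given when no IC₅₀.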

[7] = test system: Trypanosoma brucei rhodesiense; test: Antitrypanosomal activity against Trypanosoma brucei rhodesiense STIB900 infected NMRI mouse assessed as number of cured animals at 20 mg/kg, ip after 4 days; format: functional, organism-based; design: dose 20 mg/kg
Method in brief: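 Mice infected ip with 2 × 10⁴ STIB900 bloodstream forms. Groups of four treated ip on days 3–6, with an untreated control group. Parasitemia checked every second day to day 14, then twice weekly to day 60. Mice surviving and aparasitemic at 60 days counted as cured.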

Ferriprotoporphyrin IX [8] = test: Inhibition of ferriprotoporphyrin 9 biomineralization; format: functional; method in brief: as §2
[9] = test system: Plasmodium berghei (ANKA); test: Antiplasmodial activity as survival against Plasmodium berghei ANKA infection in NMRI mice (Mus musculus) at 20 mg/kg intraperitoneal dose for 4 days
[10] = test system: Plasmodium berghei (ANKA); test: Antiplasmodial activity against parasitemia in Plasmodium berghei ANKA infected NMRI mice (Mus musculus) at 20 mg/kg intraperitoneal dose after 4 days
[11] = test system: Plasmodium berghei (ANKA); test: Antiplasmodial activity against parasitemia in Plasmodium berghei ANKA infected NMRI mice (Mus musculus) at 5 mg/kg intraperitoneal dose after 4 days
[12] = test system: Plasmodium berghei (ANKA); test: Antiplasmodial activity as survival against Plasmodium berghei ANKA infection in NMRI mice (Mus musculus) at 10 mg/kg intraperitoneal dose for 4 days
[13] = test system: Plasmodium berghei (ANKA); test: Antiplasmodial activity against parasitemia in Plasmodium berghei ANKA infected NMRI mice (Mus musculus) at 10 mg/kg intraperitoneal dose after 4 days
[14] = test system: Plasmodium berghei (ANKA); test: Antiplasmodial activity as survival against Plasmodium berghei ANKA infection in NMRI mice (Mus musculus) assessed at 5 mg/kg intraperitoneal dose for 4 days
Mus musculus = test: Toxicity in Plasmodium berghei ANKA infected NMRI mice (Mus musculus) at 50 mg/kg, intraperitoneally for 4 days; format: organism-based; design: dose 50 mg/kg, route intraperitoneal; details: in vivo, ip, 96 h
Method in brief: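 Toxicity recorded in the P. berghei ANKA model. Female NMRI mice (20–22 g), three per group, infected iv with 2 × 10⁷ parasitized erythrocytes. Compound in DMSO diluted 10-fold in water, dosed ip at 4, 24, 48 and 72 h post-infection. Survival followed up to 30 days after infection.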

Plasmodium berghei [15] = test: Antiplasmodial activity as survival against Plasmodium berghei ANKA infection in NMRI mice (Mus musculus) at 50 mg/kg intraperitoneal dose for 4 days
Plasmodium berghei [16] = test: Antiplasmodial activity against Plasmodium berghei ANKA infected NMRI mice (Mus musculus) as reduced parasitemia at 50 mg/kg intraperitoneal dose after 4 days; design: scale not given: the % may be the effect or the level left
Plasmodium berghei [17] = test: Antiplasmodial activity as survival against Plasmodium berghei ANKA infection in NMRI mice (Mus musculus) at 30 mg/kg intraperitoneal dose for 4 days
Plasmodium berghei [18] = test: Antiplasmodial activity against parasitemia in Plasmodium berghei ANKA infected NMRI mice (Mus musculus) at 30 mg/kg intraperitoneal dose after 4 days

Cl.c1cc(C2CCN(c3ccc(NC4=NCCN4)cc3)CC2)ccc1NC1=NCCN1
IC50 [1]: 38 nM
IC50 (Plasmodium falciparum): 11 nM
IC50 (L6): 132000 nM
Ratio IC50 [2]: 3474
Ratio IC50 [3]: 12000
Survival [4]: >47.25 days
ΔTm [5]: 35 °C
inhibition (Ferriprotoporphyrin IX [6]): 0%

Cl.Cl.O=C(Nc1ccc(NC2=NCCN2)cc1)c1ccc(NC2=NCCN2)cc1
IC50 [1]: 25 nM
IC50 (Plasmodium falciparum): 28 nM
IC50 (L6): 193000 nM
Ratio IC50 [2]: 7720
Ratio IC50 [3]: 6893
Activity [7]: Active
Survival [4]: >60 days
ΔTm [5]: 47.1 °C
IC50 (Ferriprotoporphyrin IX [8]): 705000 nM

c1cc(Nc2ccc(NC3=NCCN3)cc2)ccc1NC1=NCCN1
IC50 [1]: 69 nM
IC50 (Plasmodium falciparum): 8.8 nM
IC50 (L6): 212000 nM
Ratio IC50 [2]: 3072
Ratio IC50 [3]: 24000
ΔTm [5]: 38.5 °C
IC50 (Ferriprotoporphyrin IX [8]): 429000 nM
Survival [9]: 7 days
Activity [10]: 65.51%

CCN(CC)CCCC(C)Nc1ccnc2cc(Cl)ccc12 (configuration not stated) [CHLOROQUINE]
IC50 (Ferriprotoporphyrin IX [8]): 17900 nM
Activity [11]: 99.6%
Survival [12]: 20 days
Activity [13]: 99.6%
Survival [14]: 9 days

c1cc2c(cc1NC1=NCCN1)Cc1ccc(NC3=NCCN3)cc1C2
IC50 [1]: 60 nM
IC50 (Plasmodium falciparum): 18.6 nM
IC50 (L6): 37200 nM
Ratio IC50 [2]: 620
Ratio IC50 [3]: 2000
Activity [7]: Active
Survival [4]: >60 days
ΔTm [5]: 33.2 °C
IC50 (Ferriprotoporphyrin IX [8]): 161000 nM

c1cc(NC2=NCCN2)ccc1CCc1ccc(NC2=NCCN2)cc1
IC50 [1]: 54 nM
IC50 (Plasmodium falciparum): 16 nM
IC50 (L6): 34900 nM
Ratio IC50 [2]: 646
Ratio IC50 [3]: 2181
Activity [7]: Active
Survival [4]: >60 days
ΔTm [5]: 31.2 °C
inhibition (Ferriprotoporphyrin IX [6]): 0%

N=C(N)Nc1ccc(CCc2ccc(NC(=N)N)cc2)cc1
IC50 [1]: 45 nM
IC50 (Plasmodium falciparum): 19 nM
IC50 (L6): 1090 nM
Ratio IC50 [2]: 24
Ratio IC50 [3]: 57
Activity (Mus musculus): Toxic
ΔTm [5]: 26.1 °C
inhibition (Ferriprotoporphyrin IX [6]): 0%

c1cc(N2CCN(c3ccc(NC4=NCCN4)cc3)CC2)ccc1NC1=NCCN1
IC50 [1]: 118 nM
IC50 (Plasmodium falciparum): 12.3 nM
IC50 (L6): 104000 nM
Ratio IC50 [2]: 881
Ratio IC50 [3]: 8455
ΔTm [5]: 38.8 °C
IC50 (Ferriprotoporphyrin IX [8]): 128000 nM
Survival [9]: 7 days
Activity [10]: 0%

c1cc(Sc2ccc(NC3=NCCN3)cc2)ccc1NC1=NCCN1
IC50 [1]: 386 nM
IC50 (Plasmodium falciparum): 25 nM
IC50 (L6): 23300 nM
Ratio IC50 [2]: 60
Ratio IC50 [3]: 932
ΔTm [5]: 24.1 °C
IC50 (Ferriprotoporphyrin IX [8]): 952000 nM
Survival (Plasmodium berghei [15]): 11.3 days
Activity (Plasmodium berghei [16]): 97.5%

c1cc(NC2=NCCN2)ccc1Cc1ccc(NC2=NCCN2)cc1
IC50 [1]: 897 nM
IC50 (Plasmodium falciparum): 15.7 nM
IC50 (L6): 63600 nM
Ratio IC50 [2]: 71
Ratio IC50 [3]: 4051
ΔTm [5]: 18.8 °C
Survival [9]: 6.7 days
Activity [10]: 8.9%

Cl.Cl.N=C(N)Nc1ccc(NC(=O)c2ccc(NC(=N)N)cc2)cc1
IC50 [1]: 36 nM
IC50 (Plasmodium falciparum): 55 nM
IC50 (L6): 11500 nM
Ratio IC50 [2]: 319
Ratio IC50 [3]: 209
Activity [7]: Active
Survival [4]: >60 days
ΔTm [5]: 40.1 °C
inhibition (Ferriprotoporphyrin IX [6]): 0%

Cl.N=C(N)Nc1ccc(NC(=O)Nc2ccc(NC(=N)N)cc2)cc1
IC50 [1]: 187 nM
IC50 (Plasmodium falciparum): 96 nM
IC50 (L6): > 235000 nM
Ratio IC50 [2]: >1256
Ratio IC50 [3]: >2547
Activity (Mus musculus): Toxic
ΔTm [5]: 24.1 °C
inhibition (Ferriprotoporphyrin IX [6]): 0%

Cl.O=C(Nc1ccc(NC2=NCCN2)cc1)Nc1ccc(NC2=NCCN2)cc1
IC50 [1]: 122 nM
IC50 (Plasmodium falciparum): 28 nM
IC50 (L6): 104000 nM
Ratio IC50 [2]: 852
Ratio IC50 [3]: 3714
Activity [7]: Active
Survival [4]: >60 days
ΔTm [5]: 31 °C
IC50 (Ferriprotoporphyrin IX [8]): 393000 nM

c1cc(Oc2ccc(NC3=NCCN3)cc2)ccc1NC1=NCCN1
IC50 [1]: 467 nM
IC50 (Plasmodium falciparum): 38 nM
IC50 (L6): 41000 nM
Ratio IC50 [2]: 88
Ratio IC50 [3]: 1079
ΔTm [5]: 27.1 °C
inhibition (Ferriprotoporphyrin IX [6]): 0%
Survival (Plasmodium berghei [17]): 7 days
Activity (Plasmodium berghei [18]): 44.1%

CCCCC[P+](CCCCC)(CCCCC)Cc1ccc(C(=O)c2ccc(C[P+](CCCCC)(CCCCC)CCCCC)cc2)cc1.[Br-].[Br-]
IC50 [1]: 414 nM
IC50 (Plasmodium falciparum): 53 nM
IC50 (L6): 11800 nM
Ratio IC50 [2]: 29
Ratio IC50 [3]: 223
ΔTm [5]: 1.2 °C
IC50 (Ferriprotoporphyrin IX [8]): 219000 nM

Cl.N=C(N)Nc1ccc(NC(=S)Nc2ccc(NC(=N)N)cc2)cc1
IC50 [1]: 538 nM
IC50 (Plasmodium falciparum): 607 nM
IC50 (L6): 15500 nM
Ratio IC50 [2]: 29
Ratio IC50 [3]: 26
ΔTm [5]: 23 °C
IC50 (Ferriprotoporphyrin IX [8]): 686000 nM

N=C(N)Nc1ccc(N2CCN(c3ccc(NC(=N)N)cc3)CC2)cc1
IC50 [1]: 270 nM
IC50 (Plasmodium falciparum): 15.2 nM
IC50 (L6): 46400 nM
Ratio IC50 [2]: 172
Ratio IC50 [3]: 3053
ΔTm [5]: 27.8 °C
inhibition (Ferriprotoporphyrin IX [6]): 0%
Survival [9]: 7 days
Activity [10]: 42.48%

Cl.N=C(N)Nc1ccc(C2CCN(c3ccc(NC(=N)N)cc3)CC2)cc1
IC50 [1]: 217 nM
IC50 (Plasmodium falciparum): 41 nM
IC50 (L6): 24000 nM
Ratio IC50 [2]: 111
Ratio IC50 [3]: 585
Activity (Mus musculus): Toxic
ΔTm [5]: 30 °C
inhibition (Ferriprotoporphyrin IX [6]): 0%

N=C(N)Nc1ccc2c(c1)Cc1ccc(NC(=N)N)cc1C2
IC50 [1]: 50 nM
IC50 (Plasmodium falciparum): 8.8 nM
IC50 (L6): 730 nM
Ratio IC50 [2]: 15
Ratio IC50 [3]: 83
Activity (Mus musculus): Toxic
ΔTm [5]: 31.1 °C
inhibition (Ferriprotoporphyrin IX [6]): 0%
